Sampled rows, rich in hits. Any-hit rate of the full collection: about 2.4%.
TPT1 inh: C. albicans TPT1 enzyme inhibition; 300,000 compounds, 0.81% hits; recombinant caTPT1, FP RNA substrate dephosphorylation; inhibition, % at 5 µM;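 active = inhibition above the mean of all tested compounds plus 3 SD, set per screening campaign, cut at about 24% in these data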;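 also: plate controls were DMSO alone for no effect and ferristatin control at 100 nM for full effect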
Rin1-Abl PPI inh: human Rin1-Abl interaction inhibition; TR-FRET Rin1/Abl binding, biochemical; P00519+Q13671; 360,000 compounds, 0.4% hits; inhibition, % at 7.35 µM; AID 588664; in the data active = inhibition above about 5%, passing the limit was not always enough
CSN inh: blocks human CSN-mediated cullin deneddylation | Q92905 | Purified CSN, SCF-Nedd8-OG deneddylation, fluorescence polarization | inhibition, % at 12.5 µM | 360,000 compounds, 0.38% hits | AID 651999;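 active = pattern-corrected inhibition above about 35%, with an unprinted fluorescence ratio check between 0.5 and 1.5, limit read from the data, passing the limit was not always enough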;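 also: 0% = enzyme with substrate and 100% = substrate without enzyme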
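test system = HEK293T-derived human Csn5 enzyme | amount = 0.24 nM Csn5 enzyme, final concentration | medium = Tris/NaCl/DTT buffer, pH 7.5 | schedule = 90 min reaction at room temperature | signal = FP | evaluation = inhibition of Csn5 cleavage, % | compound dosing = single dose of 12.5 µM compound with 0.25% DMSO | probe or stimulus = 10 nM SCFSkp2-Nedd8OG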
HNF4A DNA FP: change in binding of human HNF4 alpha to DNA; HNF4a-FITC DNA binding, fluorescence polarization, 1 h; P41235; 360,000 compounds, 0.3% hits; activity change, % at 10 µM; in the data active = activity change above about 30%, passing the limit was not always enough
Neddyl block: inhibitors of human cullin neddylation; TR-FRET cullin neddylation, biochemical; 360,000 compounds, 0.58% hits; inhibition, % at 25 µM; P61081+Q13564; AID 651699; in the data active = inhibition above about 36%
Target sequence (P61081 whole entry, looked up): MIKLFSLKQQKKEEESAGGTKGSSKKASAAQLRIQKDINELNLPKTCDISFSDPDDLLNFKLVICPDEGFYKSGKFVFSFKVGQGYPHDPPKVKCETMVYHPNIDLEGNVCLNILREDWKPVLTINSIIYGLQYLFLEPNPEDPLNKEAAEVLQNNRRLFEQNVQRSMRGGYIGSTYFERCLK
Target sequence (Q13564 whole entry, looked up): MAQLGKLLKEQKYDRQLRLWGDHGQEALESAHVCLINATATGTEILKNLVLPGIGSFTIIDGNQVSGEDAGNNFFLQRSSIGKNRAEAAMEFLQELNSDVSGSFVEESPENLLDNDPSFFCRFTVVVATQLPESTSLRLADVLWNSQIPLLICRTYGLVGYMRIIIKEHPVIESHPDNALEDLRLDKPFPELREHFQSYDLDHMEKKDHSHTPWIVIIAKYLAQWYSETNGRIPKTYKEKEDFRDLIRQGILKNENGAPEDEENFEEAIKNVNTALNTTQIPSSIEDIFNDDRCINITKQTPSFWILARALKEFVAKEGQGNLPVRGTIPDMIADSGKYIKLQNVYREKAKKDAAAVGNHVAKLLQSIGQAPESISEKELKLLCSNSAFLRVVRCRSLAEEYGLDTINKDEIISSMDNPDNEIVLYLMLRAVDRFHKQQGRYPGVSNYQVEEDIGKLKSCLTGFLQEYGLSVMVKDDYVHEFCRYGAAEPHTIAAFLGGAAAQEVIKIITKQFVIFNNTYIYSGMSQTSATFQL
Rpn11 inh: inhibitors of human proteasome Rpn11; human 26S proteasome, Ub4-pepOG fluorescence polarization; 20S core pre-blocked with epoxomicin; inhibition, % at 20 µM; 360,000 compounds, 0.59% hits; AID 588493;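 active = inhibition at 20 µM, scaled to each plate's controls, above about 33%, limit read from the data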
Rin1 Abl conf: confirmation of inhibitors of human Rin1-Abl interaction | inhibition, % at 7.35 µM | 1,300 compounds, 49% hits | shares compounds with Rin1-Abl PPI inh | TR-FRET Rin1-Abl binding, purified proteins
GFP quench-1: counter-screen for Rin1-Abl inhibitors: GFP fluorescence quenchers | shares compounds with Rin1-Abl PPI inh | inhibitors/quenchers counterscreen | inhibition, % at 6.75 µM | 1,300 compounds, 8.5% hits;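 also: ABL1-eGFP fusion protein alone without its partner RIN1-SBP; 0% = protein with vehicle and 100% = wells lacking protein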
GFP quench dose: quenches GFP in dose response, Rin1-Abl counter-screen. IC50, µM. GFP fluorescence interference/quenching counterscreen. AID 602182. 230 tested, under 10 active. shares compounds with Rin1-Abl PPI inh; call rule not given here;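 also: ABL1-eGFP fusion protein alone without its RIN1 binding partner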
GFP quench-2: counter-screen for Rin1-Abl interaction inhibitors: GFP fluorescence quenching; GFP fluorescence quenching counterscreen, biochemical; shares compounds with Rin1-Abl PPI inh; IC50, µM; AID 602397; 25 tested, under 10 active; call rule not given here
Neddyl conf: cullin neddylation inhibition, confirmation. shares compounds with Neddyl block. TR-FRET cullin neddylation biochemical assay. calls only at 25 µM. 1,800 compounds, 13% hits; in the data active = inhibition above about 40%;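 also: neddylation substrate is the cullin 1 ring ligase complex with SKP2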
Starred values were filed as active, the others as inactive; i = inactive; . = not tested or not shown; ! = not confirmed by another sample. Rule as the data show it, unless noted: active = inhibition above about 6.5%; inactive = the rest.

SMILES | TPT1 inh | Rin1-Abl PPI inh | CSN inh | HNF4A DNA FP | Neddyl block | Rpn11 inh | Rin1 Abl conf | GFP quench-1 | others
CN(C)c1ccc(C=C2C(=O)OC(C)(C(C)(C)C)OC2=O)cc1 (stereo not drawn) | 15 | -1 | 2 | -3 | -1 | 2 | . | .
CCCCOc1ccc(C(=O)N(Cc2ccco2)C2CCS(=O)(=O)C2)cc1 (stereo not drawn) | 1 | 9.6* | 2 | 1 | -2 | -2 | 2 | -2
COc1ccc(N2C(=O)[C@H]3CCC=C[C@H]3[C@@H]2c2ccccc2Br)cc1 | . | 0 | 0 | 2 | 1 | -2 | . | .
CC(=O)C(Cc1ccccc1)NC(=O)CN1c2cccc3cccc(c23)S1(=O)=O (stereo not drawn) | . | 2 | -4 | 1 | 28* | -2 | . | . | Neddyl conf=i
O=c1c2ccccc2nc2c3ccccc3cnn12 | -2 | -7 | 6 | -1 | 44* | -2 | . | . | Neddyl conf=i
CCCCNC(=O)Cn1c(=O)c2c(ncn2CCC(C)C)n(Cc2ccccc2)c1=O | -4 | 20* | -2 | -2 | 9 | -6 | -1 | 0
COc1ccccc1N(CCC#N)C(=O)COC(=O)CCC(=O)c1ccc(F)cc1 | . | 1 | 0 | 4 | 14 | -6 | . | .
CC(=O)N1CCN(c2nnc(-c3ccccc3)c3ccccc23)CC1 | 2 | -3 | -3 | -1 | -1 | -2 | . | .
CCCCn1c(N)c(N(CC(C)C)C(=O)c2ccc(Br)s2)c(=O)[nH]c1=O | -2 | 0 | 0 | -2 | -31 | -6 | . | .
Cc1nnc(N2CCC(C(=O)NC3CCC(C)CC3)CC2)c2nn(-c3ccc(Cl)cc3)c(C)c12 (stereo not drawn) | 1 | 2 | 8 | 5 | 46* | 3 | . | . | Neddyl conf=i
CN1c2cccc3cccc(c23)N(C)C1c1cccs1 | -9 | 6 | -3 | 0 | 17 | -6 | . | .
COC(C[C@H]1O[C@H]1[C@@H](O)[C@@H](C)OCc1ccccc1)OC | . | 0 | -3 | -2 | -15 | 4 | . | .
COC(=O)c1ccccc1NC(=O)c1ccc(-c2ccc(Br)cc2)o1 | 2 | 1 | -1 | -2 | 20 | -1 | . | .
Cc1ccc(-c2nnc(N3CCN(C(=O)c4ccco4)CC3)c3ccccc23)cc1 | 4 | 13* | 2 | 0 | -21 | 1 | 7.9* | 1
O=C(Nc1cc(Cl)ccc1-n1cncn1)c1cccc(S(=O)(=O)N2CCOCC2)c1 | . | 4 | -4 | 1 | -1 | -6 | . | .
COCCCn1c(SCC(=O)Nc2ccc(C(C)=O)cc2)nc2ccccc2c1=O | 5 | 10* | -3 | 0 | -11 | 0 | 7.4* | 1

From PubChem
